Where “and” joins values, the source holds several entries; their conditions need not be identical. Identical values can stand only once.
Tests used:
[1] = system: Canis familiaris; assay: Heart rate was determined by intraduodenal administration of two dosages of 30 mg/kg of compound in anesthetized dogs. Value was reported for experiment 1; type: functional, Canis lupus familiaris
How it was run: (§1)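 Anesthetized dogs; compound given intraduodenally, generally as two doses, the second a cumulative (high) dose. LV functional refractory period and conduction time measured 15, 30 and 45 min after dosing; heart rate and blood pressure measured during nonpacing intervals. Values are % change from control, given per individual animal. Active if FRP or CT prolonged by ≥12%.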

[2] = system: Canis familiaris; assay: Heart rate was determined by intraduodenal administration of two dosages of 30 mg/kg of compound in anesthetized dogs. Value was reported for experiment 2; type: functional, Canis lupus familiaris; how it was run: as §1
[3] = system: Canis familiaris; assay: Heart rate was determined by intraduodenal administration of two dosages of 30 mg/kg of compound in anesthetized dogs. Value was reported for experiment 3; type: functional, Canis lupus familiaris; how it was run: as §1
[4] = system: Canis familiaris; assay: Conduction time was determined by intraduodenal administration of 30 mg/kg (high dose) of compound in anesthetized dogs. Value was reported for experiment 1; type: functional, Canis lupus familiaris; how it was run: as §1
[5] = system: Canis familiaris; assay: Conduction time was determined by intraduodenal administration of 30 mg/kg (high dose) of compound in anesthetized dogs. Value was reported for experiment 2; type: functional, Canis lupus familiaris; how it was run: as §1
[6] = system: Canis familiaris; assay: Conduction time was determined by intraduodenal administration of 30 mg/kg (high dose) of compound in anesthetized dogs. Value was reported for experiment 3; type: functional, Canis lupus familiaris; how it was run: as §1
[7] = system: Canis familiaris; assay: Conduction time was determined by intraduodenal administration of 10 mg/kg (low dose) of compound in anesthetized dogs. Value was reported for experiment 1; type: functional, Canis lupus familiaris; how it was run: as §1
[8] = system: Canis familiaris; assay: Conduction time was determined by intraduodenal administration of 10 mg/kg (low dose) of compound in anesthetized dogs. Value was reported for experiment 2; type: functional, Canis lupus familiaris; how it was run: as §1
[9] = system: Canis familiaris; assay: Conduction time was determined by intraduodenal administration of 10 mg/kg (low dose) of compound in anesthetized dogs. Value was reported for experiment 3; type: functional, Canis lupus familiaris; how it was run: as §1
[10] = system: Canis familiaris; assay: Heart rate was determined by intraduodenal administration of two dosages of 10 mg/kg of compound in anesthetized dogs. Value was reported for experiment 1; type: functional, Canis lupus familiaris; how it was run: as §1
[11] = system: Canis familiaris; assay: Heart rate was determined by intraduodenal administration of two dosages of 10 mg/kg of compound in anesthetized dogs. Value was reported for experiment 2; type: functional, Canis lupus familiaris; how it was run: as §1
[12] = system: Canis familiaris; assay: Heart rate was determined by intraduodenal administration of two dosages of 10 mg/kg of compound in anesthetized dogs. Value was reported for experiment 3; type: functional, Canis lupus familiaris; how it was run: as §1
[13] = system: Canis familiaris; assay: Left ventricular refractory period was determined by intraduodenal administration of 10 mg/kg (low dose) of compound in anesthetized dogs. Value was reported for experiment 1; type: functional, Canis lupus familiaris, Cardiac ventricle
How it was run: (§2)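 Anesthetized dogs received two intraduodenal doses, the second cumulative (low dose/high dose). Left ventricular FRP and CT were measured 15, 30 and 45 min after dosing. Heart rate and mean blood pressure were taken during nonpacing intervals. Values are percent change from control. The vehicle was 5% dextrose in water/tragacanth. Activity was defined as ≥12% prolongation of FRP or CT.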

[14] = system: Canis familiaris; assay: Left ventricular refractory period was determined by intraduodenal administration of 10 mg/kg (low dose) of compound in anesthetized dogs. Value was reported for experiment 2; type: functional, Canis lupus familiaris, Cardiac ventricle; how it was run: as §2
[15] = system: Canis familiaris; assay: Left ventricular refractory period was determined by intraduodenal administration of 10 mg/kg (low dose) of compound in anesthetized dogs. Value was reported for experiment 3; type: functional, Canis lupus familiaris, Cardiac ventricle; how it was run: as §2
[16] = system: Canis familiaris; assay: Left ventricular refractory period was determined by intraduodenal administration of 30 mg/kg (high dose) of compound in anesthetized dogs. Value was reported for experiment 1; type: functional, Canis lupus familiaris, Cardiac ventricle; how it was run: as §2
[17] = system: Canis familiaris; assay: Left ventricular refractory period was determined by intraduodenal administration of 30 mg/kg (high dose) of compound in anesthetized dogs. Value was reported for experiment 2; type: functional, Canis lupus familiaris, Cardiac ventricle; how it was run: as §2
[18] = system: Canis familiaris; assay: Left ventricular refractory period was determined by intraduodenal administration of 30 mg/kg (high dose) of compound in anesthetized dogs. Value was reported for experiment 3; type: functional, Canis lupus familiaris, Cardiac ventricle; how it was run: as §2
[19] = system: Canis familiaris; assay: Mean arterial blood pressure was determined by intraduodenal administration of two dosages of 30 mg/kg of compound in anesthetized dogs. Value was reported for experiment 1; type: functional, Canis lupus familiaris; how it was run: as §2
[20] = system: Canis familiaris; assay: Mean arterial blood pressure was determined by intraduodenal administration of two dosages of 30 mg/kg of compound in anesthetized dogs. Value was reported for experiment 2; type: functional, Canis lupus familiaris; how it was run: as §2
[21] = system: Canis familiaris; assay: Mean arterial blood pressure was determined by intraduodenal administration of two dosages of 30 mg/kg of compound in anesthetized dogs. Value was reported for experiment 3; type: functional, Canis lupus familiaris
[22] = system: Canis familiaris; assay: Mean arterial blood pressure was determined by intraduodenal administration of two dosages of 10 mg/kg of compound in anesthetized dogs. Value was reported for experiment 1; type: functional, Canis lupus familiaris; how it was run: as §2
[23] = system: Canis familiaris; assay: Mean arterial blood pressure was determined by intraduodenal administration of two dosages of 10 mg/kg of compound in anesthetized dogs. Value was reported for experiment 2; type: functional, Canis lupus familiaris; how it was run: as §2
[24] = system: Canis familiaris; assay: Mean arterial blood pressure was determined by intraduodenal administration of two dosages of 10 mg/kg of compound in anesthetized dogs. Value was reported for experiment 3; type: functional, Canis lupus familiaris
[25] = organism: Canis familiaris; assay: In vitro electrophysiological evaluation in canine cardiac ventricular muscle reported as maximum % change for conduction time(CT) at 0.1-10 uM concentration range; Minimal (<10% decrease or increase in CT).; type: functional, Canis lupus familiaris, Muscle tissue
How it was run: (§3)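 Canine right ventricle and papillary muscle strips in oxygenated Tyrode's solution, fitted with stimulating and recording electrodes. The extra-stimulus conduction-interval method was adapted for in vitro use. FRP and CT were read from a conduction-interval curve before and after various compound concentrations, and expressed as percent change from control. Compounds were taken from 10 mM deionized-water stock into Tyrode's. Each strip was used once as its own control.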

[26] = organism: Canis familiaris; assay: In vitro electrophysiological evaluation in canine cardiac ventricular muscle reported as % change for the functional refractory period (FRP) at 10 uM at concentration range of 0.1-10 uM; design: species or system Canis lupus familiaris, Muscle tissue; how it was run: as §3
[27] = organism: Canis familiaris; assay: In vitro electrophysiological evaluation in canine cardiac ventricular muscle reported as % change for conduction time(CT) at 10 uM at 0.1-10 uM concentration range; Minimal (<10% decrease or increase in CT).; type: functional, Canis lupus familiaris, Muscle tissue
[28] = organism: Canis familiaris; assay: In vitro electrophysiological evaluation in canine cardiac ventricular muscle reported as maximum % change for functional refractory period (FRP) at 0.1-10 uM concentration range; concentration at which it occurred is 10 uM; design: species or system Canis lupus familiaris, Muscle tissue; how it was run: as §3
[29] = organism: Canis familiaris; assay: In vitro electrophysiological evaluation in canine cardiac Purkinje fibres reported as percent change Vmax at 10 uM at concentration range of 0.1-10 uM; Minimal (<10% decrease or increase in V max).; type: functional; conditions: Canis lupus familiaris, Purkinje fiber
How it was run: (§4)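 Canine cardiac Purkinje fibres, intracellular microelectrode recording, paced at a basic cycle length of 1 s. APD95 and Vmax read simultaneously. Compound: 10 mM stock in deionized water, diluted into Tyrode's solution, tested over the stated concentration range. Each fibre used once as its own control. Result is % change from control, given at 10 µM or as the maximum with its concentration. M = <10% decrease or an increase in Vmax.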

[30] = organism: Canis familiaris; assay: In vitro electrophysiological evaluation in canine cardiac Purkinje fibres reported as percent change Vmax at 10 uM at concentration range of 1-100 uM.; type: functional; conditions: Canis lupus familiaris, Purkinje fiber; how it was run: as §4
[31] = organism: Canis familiaris; assay: In vitro electrophysiological evaluation in canine cardiac Purkinje fibres reported as percent change Vmax at 10 uM at concentration range of 1-100 uM; Minimal (<10% decrease or increase in V max).; type: functional; conditions: Canis lupus familiaris, Purkinje fiber; how it was run: as §4
[32] = organism: Canis familiaris; assay: In vitro electrophysiological evaluation in canine cardiac Purkinje fibres reported as percent change Vmax at concentration range of 1-100 uM; conduction block; type: functional; conditions: Canis lupus familiaris; Purkinje fiber; how it was run: as §4
[33] = organism: Canis familiaris; assay: In vitro electrophysiological evaluation in canine cardiac Purkinje fibres reported as percent change Vmax at concentration range of 0.1-10 uM; Minimal (<10% decrease or increase in V max).; type: functional; conditions: Canis lupus familiaris; Purkinje fiber; how it was run: as §4
[34] = organism: Canis familiaris; assay: In vitro electrophysiological evaluation in canine cardiac Purkinje fibres reported as % change for action potential duration at a concentration of 10 uM; type: functional, Canis lupus familiaris, Purkinje fiber; how it was run: as §4
[35] = organism: Canis familiaris; assay: In vitro electrophysiological activity in canine cardiac occurred is 100 uM; type: functional, Canis lupus familiaris, Heart
[36] = organism: Canis familiaris; assay: (§5) In vitro electrophysiological activity in canine cardiac occurred is 10 uM; type: functional, Canis lupus familiaris, Heart
[37] = organism: Canis familiaris; assay: In vitro electrophysiological evaluation in canine cardiac ventricular muscle reported as maximum % change for functional refractory period (FRP) at 0.1-100 uM concentration range; concentration at which it occurred is 100 uM; design: species or system Canis lupus familiaris, Muscle tissue; how it was run: as §3
[38] = organism: Canis familiaris; assay: In vitro electrophysiological evaluation in canine cardiac ventricular muscle reported as % change for the functional refractory period (FRP) at 10 uM at concentration range of 0.1-100 uM; design: species or system Canis lupus familiaris, Muscle tissue; how it was run: as §3
[39] = organism: Canis familiaris; assay: In vitro electrophysiological evaluation in canine cardiac ventricular muscle reported as % change for conduction time(CT) at 10 uM at 0.1-100 uM concentration range; Minimal (<10% decrease or increase in CT).; type: functional, Canis lupus familiaris, Muscle tissue
[40] = organism: Canis familiaris; assay: In vitro electrophysiological evaluation in canine cardiac ventricular muscle reported as maximum % change for conduction time(CT) at 0.1-100 uM concentration range; Minimal (<10% decrease or increase in CT).; type: functional, Canis lupus familiaris, Muscle tissue; how it was run: as §3
[41] = organism: Canis familiaris; assay: In vitro electrophysiological evaluation in canine cardiac Purkinje fibres reported as percent change Vmax at 10 uM at concentration range of 0.1-100 uM; Minimal (<10% decrease or increase in V max).; type: functional, organism-based; conditions: Canis lupus familiaris, Purkinje fiber; how it was run: as §4
[42] = organism: Canis familiaris; assay: In vitro electrophysiological evaluation in canine cardiac occurred is 100 uM; type: functional; conditions: Canis lupus familiaris; Heart
[43] = organism: Canis familiaris; assay: In vitro electrophysiological evaluation in canine cardiac Purkinje fibres reported as maximum percent change Vmax concentration range of 0.1-100 uM; Minimal (<10% decrease or increase in V max).; type: functional; conditions: Canis lupus familiaris; Purkinje fiber; how it was run: as §4
[44] = organism: Canis familiaris; assay: as §5; type: functional, Canis lupus familiaris, Heart; remark: listed apart in the source
[45] = organism: Canis familiaris; assay: In vitro electrophysiological evaluation in canine cardiac Purkinje fibres reported as % change for action potential duration at 10 uM at 0.1-100 uM concentration range; type: functional, Canis lupus familiaris, Purkinje fiber; how it was run: as §4

SMILES	HR [1]	HR [2]	CT [4]	CT [5]	CT [7]	CT [8]	HR [10]	HR [11]	LV FRP [13]	LV FRP [14]	LV FRP [16]	LV FRP [17]	Mean blood pressure [19]	Mean blood pressure [20]	Mean blood pressure [22]	Mean blood pressure [23]	Vmax [30]	APD95 [34]	APD95 [36]	other results
CC(=O)C(CC1C(=O)C2CCN1CC2)C(=O)c1ccc(Cl)cc1.Cl (centres undefined)	2%	-28%	9%	7%	3%	0%	1%	-14%	4%	11%	1%	18%	-6%	-16%	-5%	-4%	-10%	23%	23%	HR [3]: -22%; CT [6]: 13%; CT [9]: 8%; HR [12]: -15%; LV FRP [15]: 11%; LV FRP [18]: 15%; Mean blood pressure [21]: 7%; Mean blood pressure [24]: 7%; CT [25]: <10%; FRP [26]: 24%; CT [27]: <10%; FRP [28]: 24%; Vmax [29]: < 10%; Vmax [31]: < 10%; Vmax [32]: 100%; Vmax [33]: < 10%; APD95 [35]: -16%
CC(=O)C(CC1C(=O)C2CCN1CC2)C(=O)c1ccc([N+](=O)[O-])cc1.Cl (centres undefined)	-14%	-32%	-3%	11%	-3%	9%	-11%	-36%	9%	16%	13%	22%	12%	-30%	10%	-39%	-18%	28%	28%	FRP [37]: 23% and 30%; FRP [38]: 21% and 28%; CT [39]: <10%; CT [40]: <10%; Vmax [41]: < 10%; Vmax [42]: -24%; Vmax [43]: < 10%; APD95 [44]: 29%; APD95 [45]: 29%
